Measured values from different studies.
Compare with care: the assays were run in different laboratories. pIC50: −log10 of the molar value.
Target: ALK tyrosine kinase receptor (ALK, Homo sapiens, UniProt Q9UM73)

O=[N+]([O-])c1cccc(-c2cnc3[nH]c4ccccc4c3c2)c1
pIC50 (enzyme activity; inhibitor; ELISA): < 5.00

Cc1cc(-c2ccnc(C#N)c2)n[nH]1
pIC50 (enzyme activity; inhibitor; TR-FRET): 3.89

C=CC(=O)Nc1cc(Nc2nccc(Nc3cc(Cl)c(F)cc3C(C)(C)O)n2)c(OC)cc1N1CC[C@@H](N(C)C)C1
pIC50 (enzyme activity; inhibitor; with preincubation): 5.93

CC(C)(C)n1nc(-c2cnc3cc(OC4CC4)ccc3c2)c(C(N)=O)c1N
pIC50 (cell-free assay): < 5.00

Cc1cc(Nc2cc(CN3CCOCC3)c3nc(C)c(Cc4ccc(Cl)cc4F)n3n2)n[nH]1
pIC50 (enzyme activity; inhibitor; TR-FRET): 6.86

Clc1cnc2[nH]c3ccc(-c4ccc(N5CCOCC5)cn4)cc3c2c1
pIC50 (enzyme activity; inhibitor; ELISA): < 5.00

Cc1cc(-c2cccc(Cl)c2)n[nH]1
pIC50 (enzyme activity; inhibitor; TR-FRET): 4.18

CC(C)(C)n1nc(-c2ccc3nc(OC4CC4)ccc3c2)c(C(N)=O)c1N
pIC50 (cell-free assay): < 5.00

CCn1ncc2c1-c1cnc(N)c(c1)O[C@H](C)c1cc(F)ccc1-c1nn(C)nc1C2
pIC50 (enzyme activity; inhibitor; radiometric): 8.96

COc1ccc2c(Oc3ccc4c(C(=O)Nc5ccccc5N)cccc4c3)ccnc2c1
pIC50 (enzyme activity; inhibitor): < 6.30

c1ccc(CCc2ccc3[nH]c4ncc(-c5ccc6c(c5)OCO6)cc4c3c2)cc1
pIC50 (enzyme activity; inhibitor; ELISA): < 5.00

Cc1cc(-c2cccc(C#N)c2)n[nH]1
pIC50 (enzyme activity; inhibitor; TR-FRET): 4.29

COc1cccc(Nc2cnc3[nH]c4ccc(CCc5ccccc5)cc4c3c2)c1
pIC50 (enzyme activity; inhibitor; ELISA): < 5.00

Cc1cc(-c2cc(C#N)ccc2O[C@@H]2C[C@@H]2c2ccc(F)cc2F)n[nH]1
pIC50 (enzyme activity; inhibitor; TR-FRET): 5.89
